Assay results from ChEMBL document CHEMBL4257565, “A phenotypic approach to the discovery of compounds that promote non-amyloidogenic processing of the amyloid precursor protein: Toward a new profile of indirect β-secretase inhibitors” (Eur J Med Chem, 2018).

Legend:
Assay type in all cases: cell-based
[1] = target: T1, Beta-secretase 1 (Homo sapiens, UniProt P56817); assay: Inhibition of BACE1 in human SH-SY5Y cells harboring wild type APP695 assessed as increase in alphaCTF level at 3 uM by Western blot method relative to chloroquine
T1 sequence (P56817 whole entry, the tested form may be a part): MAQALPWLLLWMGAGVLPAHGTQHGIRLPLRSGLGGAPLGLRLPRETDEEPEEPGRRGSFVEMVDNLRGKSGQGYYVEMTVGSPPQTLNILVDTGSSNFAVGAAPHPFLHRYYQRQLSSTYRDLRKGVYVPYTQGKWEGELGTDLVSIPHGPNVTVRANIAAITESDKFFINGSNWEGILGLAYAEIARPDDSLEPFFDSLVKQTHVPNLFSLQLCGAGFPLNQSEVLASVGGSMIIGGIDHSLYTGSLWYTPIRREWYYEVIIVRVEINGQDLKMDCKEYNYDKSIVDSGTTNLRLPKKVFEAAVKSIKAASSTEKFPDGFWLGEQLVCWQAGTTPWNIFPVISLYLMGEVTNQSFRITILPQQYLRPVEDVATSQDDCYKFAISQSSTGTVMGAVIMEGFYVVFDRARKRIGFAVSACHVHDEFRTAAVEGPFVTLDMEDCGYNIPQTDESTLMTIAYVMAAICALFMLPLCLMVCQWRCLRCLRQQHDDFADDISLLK
In short: (§1)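 APP C-terminal fragments (αCTFs and AICD) were detected by Western blot and scored as band intensity. Compounds were tested at 1, 3 and 10 µM.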

[2] = target: T1, Beta-secretase 1; assay: Inhibition of BACE1 in human SH-SY5Y cells harboring wild type APP695 assessed as reduction in amyloid beta (1 to 40) level after 24 hrs by ELISA method
In short: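 Aβ1-40 and Aβ1-42 levels were measured by ELISA in APPwt-expressing SH-SY5Y cells after compound treatment.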

[3] = target: T1, Beta-secretase 1; assay: Inhibition of BACE1 in human SH-SY5Y cells harboring wild type APP695 assessed as increase in AICD level at 3 uM by Western blot method relative to chloroquine; in short: as §1

| Compound | fold change (FC) [1] | IC50 [2] [µM] | fold change (FC) [3] |
| --- | --- | --- | --- |
| c1cc(CN2CCCCC2)cc(-c2ccc(NCCCN3CCCCC3)c(OCCN3CCCCC3)c2)c1 | 3.3 | 4.3 | 2.6 |
| c1ccc(-c2ccc(NCCCN3CCCCC3)c(OCCN3CCCCC3)c2)cc1 | 2.4 | 5.2 | 2.1 |
| CN(C)Cc1ccccc1-c1ccc(NCCCCN2CCCCC2)c(OCCN2CCCCC2)c1 | 4.2 | 1.7 | 3 |
| Oc1c(CN2CCCC2)cc(Nc2ccnc3cc(Cl)ccc23)cc1CN1CCCC1 | 2.1 | 5.1 | 2.5 |
| c1ccc(-c2ccc(NCCCN3CCCCC3)c(OCCN3CCCCC3)c2)c(CN2CCCCC2)c1 | 4.3 | 2.6 | 2.7 |
| CN(C)Cc1ccccc1-c1cccc(OCCN2CCCCC2)c1 | 0.6 | 1.5 | 0.7 |
| CN(C)Cc1ccc(-c2ccc(NCCCN3CCCCC3)c(OCCN3CCCCC3)c2)cc1 | 2.1 | 1.5 | 2.5 |
| c1ccc(-c2cccc(OCCN3CCCCC3)c2)cc1 | 0.1 | 9.1 | 0.2 |
| CC(C)CN(CCCN1CCN(CCCNc2nc3ccccc3[nH]2)CC1)CC(C)C | 1.3 | 1.7 | 1.8 |
| c1cc(-c2ccc(NCCCN3CCCCC3)c(OCCN3CCCCC3)c2)ccc1CN1CCCCC1 | 2.6 | 2.1 | 2.5 |
